Consider 20 molecules from ChEMBL document CHEMBL3877256, “Design, synthesis and evaluation of novel 2-amino-3-(naphth-2-yl)propanoic acid derivatives as potent inhibitors of platelet aggregation” (Eur J Med Chem, 2017).

As a reminder, the inhibition is the relative decrease from the control value, in per cent. Usually IC50 stands for the concentration that inhibits the measured activity by half.

For data set [1], the target named is T1, Integrin alpha-IIb/beta-3 (Homo sapiens, UniProt P05106+P08514). Description: Antagonist activity at GP2b/GP3a receptor in human platelet rich plasma assessed as inhibition of ADP-induced platelet aggregation at 50 uM preincubated for 1 min followed by ADP addition by aggregometric method relative to control. A digest of the protocol: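 Human PRP from apheresis platelets, PPP from centrifugation at 3000r/min for 10 min used as reference. Compound in saline or 0.2% aqueous DMSO added to PRP, incubated 1 min, then ADP 20 μM (per table footnotes; methods list 10 μM) added. Light transmission aggregometry at 37°C, maximal aggregation vs PPP. Inhibition relative to control aggregation ratio. IC50 from at least four concentrations.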

The target of data set [2] is T1, Integrin alpha-IIb/beta-3. Description: Displacement of fibrinogen from human platelet GP2b/GP3a receptor after 2 hrs by ELISA. The method, boiled down:
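Plates coated overnight at 4°C with fibrinogen 10 µg/ml in 0.1 M carbonate pH 9.5, blocked with 1% BSA. Purified human platelet GPIIb/IIIa (20 µg/ml) added with samples for 2 h in Tris/NaCl/CaCl2/Tween buffer pH 7.5. Bound receptor detected with anti-β3 antibody (1 h, 37°C) and alkaline phosphatase conjugate with pNPP, A405. BSA-only wells subtracted. Triplicate.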
(In general: An ELISA detects its analyte on a solid surface through an enzyme-linked reagent.)

Data set [3] concerns Mus musculus. In words: Toxicity in ICR mouse assessed as bleeding time at 3 mg/kg, iv administered 30 mins prior to test by tail transection method. Type of data set: organism-based. The following applies: in vivo, 0.5 h. The method, boiled down: (§1)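 ICR mice dosed 30 min before test, saline as control. Anesthetized with 5% chloral hydrate i.p., kept at 37°C on a heating pad. 3-mm tail tip cut off and tail immersed in 37°C saline. Time until bleeding stopped for more than 5 s recorded, accumulated within 20 min. n=6.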

Data set [4] concerns Mus musculus. Description: Toxicity in ICR mouse assessed as bleeding time at 15 mg/kg, iv administered 30 mins prior to test by tail transection method. Type of data set: organism-based. The following applies: in vivo, 0.5 h. A digest of the protocol: as §1
For data set [5], the system named is Mus musculus. In words: Toxicity in ICR mouse assessed as bleeding time at 30 mg/kg, iv administered 30 mins prior to test by tail transection method. The data set is classed as organism-based. The following applies: in vivo, 0.5 h. A digest of the protocol: as §1
Data set [6] has as its system Rattus norvegicus. In words: Anti-thrombotic activity in Sprague-Dawley rat arterio-venous shunt thrombosis model assessed as reduction in thrombus weight at 10 mg/kg, iv pretreated for 15 mins followed by arteriovenous shunt thrombosis induction measured after 20 mins relative to control. Type of data set: functional. On the set-up: scale not given: the % may be the effect or the level left. A digest of the protocol: (§2)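 SD rats of both sexes, 180~220 g, dosed by tail vein injection. After 15 min, anesthetized with 10% chloral hydrate (3 ml/kg i.p.). Shunt catheter placed between left jugular vein and right common carotid artery, opened 20 min. Thrombus dried at 60°C for 20 min and weighed without the thread. n=6.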

The test system of data set [7] is Rattus norvegicus. Description: Anti-thrombotic activity in iv dosed Sprague-Dawley rat arterio-venous shunt thrombosis model assessed as reduction in thrombus weight pretreated for 15 mins followed by arteriovenous shunt thrombosis induction measured after 20 mins. The data set is classed as functional, organism-based. A digest of the protocol: as §2

For the molecule `O=C(O)C(Cc1c[nH]c2ccc(OCCCCC3CCNCC3)cc12)NS(=O)(=O)c1ccc(Br)cc1` (stereo not drawn), in data set [1], the inhibition amounted to 38.1%.

Take `N=C(N)c1ccc(COc2ccc3cc(CC(NS(=O)(=O)c4ccccc4)C(=O)O)ccc3c2)cc1` (racemic): the inhibition in data set [1] is greater than 99.5%. Besides, in data set [2], the concentration for half-maximal inhibition (IC50) is 1.33 µM and the inhibition result was “Dose-dependent effect”.

For the molecule `Cl.O=C(O)C(Cc1ccc2cc(OCCCN3CCNCC3)ccc2c1)NS(=O)(=O)c1ccccc1` (racemic), the Time is given as 6.72 min in the data set on Mus musculus [3], 8.63 min in the data set on Mus musculus [4] and 9.28 min in the data set on Mus musculus [5]. This molecule displayed an IC50 in data set [2] of 0.08 µM. In addition, the inhibition result in data set [2] is “Dose-dependent effect”. Besides, the Activity was 40% in the data set on Rattus norvegicus [6] and “Dose-dependent effect” in the data set on Rattus norvegicus [7].

In the case of `CCCC(=O)NC(Cc1ccc2cc(OCc3ccc(C(=N)N)cc3)ccc2c1)C(=O)O` (racemic), in data set [1], the inhibition is greater than 99.5%.

For `CCCCS(=O)(=O)NC(Cc1ccc2cc(OCc3ccc(C(=N)N)cc3)ccc2c1)C(=O)O` (racemic), the inhibition in data set [1] is greater than 99.5%.

`COc1ccc(C(=O)NC(Cc2ccc3cc(OCc4ccc(C(=N)N)cc4)ccc3c2)C(=O)O)cc1` (racemic): in data set [1], the inhibition came out at 32.4%.

Take `COc1ccc(S(=O)(=O)NC(Cc2ccc3cc(OCc4ccc(C(=N)N)cc4)ccc3c2)C(=O)O)cc1` (racemic): in data set [1], the inhibition worked out at 21.5%.

`Cc1ccc(S(=O)(=O)NC(Cc2ccc3cc(OCc4ccc(C(=N)N)cc4)ccc3c2)C(=O)O)cc1` (racemic): the inhibition in data set [1] is greater than 99.5%.

With `N=C(N)c1ccc(COc2ccc3cc(CC(NC(=O)c4ccc(F)cc4)C(=O)O)ccc3c2)cc1` (racemic), the inhibition in data set [1] was found to be 23.3%.

Regarding `N=C(N)c1ccc(COc2ccc3cc(CC(NC(=O)c4ccc([N+](=O)[O-])cc4)C(=O)O)ccc3c2)cc1` (racemic), the inhibition in data set [1] was greater than 99.5%.

With `N=C(N)c1ccc(COc2ccc3cc(CC(NC(=O)c4cccc(F)c4)C(=O)O)ccc3c2)cc1` (racemic), the inhibition in data set [1] was 49.7%.

For the molecule `N=C(N)c1ccc(COc2ccc3cc(CC(NC(=O)c4ccccc4)C(=O)O)ccc3c2)cc1` (racemic), the inhibition in data set [1] worked out at 49.4%.

For `N=C(N)c1ccc(COc2ccc3cc(CC(NS(=O)(=O)c4ccc(Br)cc4)C(=O)O)ccc3c2)cc1` (racemic), the inhibition in data set [1] was 50.2%.

In the case of `N=C(N)c1ccc(COc2ccc3cc(CC(NS(=O)(=O)c4ccc([N+](=O)[O-])cc4)C(=O)O)ccc3c2)cc1` (racemic), the inhibition in data set [1] was found to be 62.9%.

For `O=C(O)C(Cc1ccc2cc(OCC3CCNCC3)ccc2c1)NS(=O)(=O)c1ccc(Br)cc1` (racemic), the inhibition in data set [1] was less than 5%.

With `O=C(O)C(Cc1ccc2cc(OCCC3CCNCC3)ccc2c1)NS(=O)(=O)c1ccc(Br)cc1` (racemic), the inhibition in data set [1] was less than 5%.

In the case of `O=C(O)C(Cc1ccc2cc(OCCCC3CCNCC3)ccc2c1)NS(=O)(=O)c1ccc(Br)cc1` (racemic), the inhibition in data set [1] was less than 5%.

On to `O=C(O)C(Cc1ccc2cc(OCCCCN3CCNCC3)ccc2c1)NS(=O)(=O)c1ccc(Br)cc1` (racemic), for which the inhibition in data set [1] is 91.2%.

Take `O=C(O)C(Cc1ccc2cc(OCCCN3CCNCC3)ccc2c1)NS(=O)(=O)c1ccc(Br)cc1` (racemic): the inhibition in data set [1] stood at 99.1%.

With `O=C(O)C(Cc1ccc2cc(OCCN3CCNCC3)ccc2c1)NS(=O)(=O)c1ccc(Br)cc1` (racemic), the inhibition in data set [1] turned out to be 97.3%.
